Assay results as given in ChEMBL document CHEMBL1154752, “Discovery of a new and efficient small molecule for neuronal differentiation from mesenchymal stem cell” (J Med Chem, 2009).
Active and inactive are the calls of the source. No cut-off for these calls is given here.

Experiments:
Mesenchymal stem cell [1] = experiment: Induction of neuronal differentiation in Fisher rat mesenchymal stem cells assessed as change in cell morphology at 20 uM after 2 days; format: functional, cell-based
Summary of the method: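 Bone marrow MSCs treated at 20 μM for 2 days. Morphology inspected by immunocytochemistry with anti-β-III tubulin and DAPI staining.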

Mesenchymal stem cell [2] = experiment: Induction of neuronal differentiation in Fisher rat mesenchymal stem cells assessed as induction of Chrna2 gene expression by DNA microarray; format: functional, cell-based
Mesenchymal stem cell [3] = experiment: Induction of neuronal differentiation in Fisher rat mesenchymal stem cells assessed as induction of cholinergic receptor gene expression after 2 days by quantitative PCR; format: functional, cell-based
Summary of the method: (§1)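 MSCs incubated at 10 and 20 μM for 2 days beside a DMSO control. mRNA levels measured by quantitative PCR, three independent runs.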

PC-12 [4] = experiment: Induction of neurite outgrowth in rat PC12 cells after 48 hrs; format: functional, cell-based
[5] = Induction of neuronal differentiation in Fisher rat mesenchymal stem cells at 20 uM after 2 days by Nissl staining; format: functional, Mesenchymal stem cell
Summary of the method: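 Bone marrow MSCs held at 20 μM for 2 days, then Nissl stained. Differentiation estimated by counting cells. Each experiment repeated independently more than three times.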

Mesenchymal stem cell [6] = experiment: Induction of neuronal differentiation in Fisher rat mesenchymal stem cells assessed as change in acetylcholine-induced membrane potential at 20 uM after 2 days by FLIPR; format: functional, cell-based
Summary of the method: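 Rat MSCs preincubated with 20 μM for 48 h. Membrane potential read with a FLIPR membrane potential dye kit after addition of 10 μM acetylcholine, with untreated cells as reference.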

PC-12 [7] = experiment: Induction of neuronal differentiation in rat PC12 cells assessed as increase in neuron specific enolase expression after 48 hrs; format: functional, cell-based
PC-12 [8] = experiment: Induction of neuronal differentiation in rat PC12 cells assessed as increase in beta-3 tubulin expression after 48 hrs; format: functional, cell-based
Mesenchymal stem cell [9] = experiment: Induction of neuronal differentiation in Fisher rat mesenchymal stem cells assessed as increase in beta-3 tubulin expression after 2 days; format: functional, cell-based
Summary of the method: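 Rat bone marrow MSCs given 20 μM for 2 days, with 50 ng/mL NGF as comparator. β-III tubulin detected by Western blot and by immunocytochemistry with anti-β-III tubulin plus DAPI counterstain. More than three independent repeats.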

Mesenchymal stem cell [10] = experiment: Induction of astroglial differentiation in Fisher rat mesenchymal stem cells assessed as GFAP level at 20 uM after 2 days by Western blot; format: functional, cell-based
Summary of the method: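 Rat bone marrow MSCs exposed to 20 μM for 48 h. GFAP, the astroglial marker, detected by Western blot.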

Mesenchymal stem cell [11] = experiment: Induction of neuronal differentiation in Fisher rat mesenchymal stem cells assessed as induction of Fbxo2 gene expression after 2 days by quantitative PCR; format: functional, cell-based; summary of the method: as §1
Mesenchymal stem cell [12] = experiment: Induction of neuronal differentiation in Fisher rat mesenchymal stem cells assessed as induction of Chrnb2 gene expression by DNA microarray; format: functional, cell-based
Mesenchymal stem cell [13] = experiment: Induction of neuronal differentiation in Fisher rat mesenchymal stem cells assessed as increase in neuron specific enolase expression after 2 days; format: functional, cell-based
Summary of the method: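 Rat bone marrow MSCs treated over a time course. Neuron-specific enolase protein followed alongside β-III tubulin. More than three independent experiments.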

Mesenchymal stem cell [14] = experiment: Induction of neuronal differentiation in Fisher rat mesenchymal stem cells assessed as induction of Sizn1 gene expression after 2 days by quantitative PCR; format: functional, cell-based; summary of the method: as §1
[15] = Toxicity in Fisher rat mesenchymal stem cells at 20 uM after 2 days; format: cell-based; conditions: mesenchymal stem cell, 48 h
Mesenchymal stem cell [16] = experiment: Induction of neuronal differentiation in Fisher rat mesenchymal stem cells assessed as induction of potassium current at 20 uM after 2 days by patch clamp method; format: functional, cell-based
Summary of the method: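 Rat MSCs treated at 20 μM for 2 days. Whole-cell patch clamp records membrane K+ current under voltage pulses from -30 to 90 mV.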

Mesenchymal stem cell [17] = experiment: Induction of neuronal differentiation in Fisher rat mesenchymal stem cells assessed as induction of Chrm4 gene expression by DNA microarray; format: functional, cell-based

With `O=C(NOC1CCCCO1)c1ccc2[nH]c(=O)c(CCCc3ccccc3)nc2c1` (configuration not stated) the Activity (Mesenchymal stem cell [1]) was “inactive”.
For `O=C(NOC1CCCCO1)c1ccc2nc(CCCc3ccccc3)c(=O)[nH]c2c1` (configuration not stated), the Activity (Mesenchymal stem cell [1]) was “inactive”.
For `O=C(NO)c1ccc2nc(CCCc3ccccc3)c(=O)[nH]c2c1`, the Activity (Mesenchymal stem cell [1]) was “inactive”.
For `COC(=O)c1ccc2[nH]c(=O)c(CCCc3ccccc3)nc2c1`, the Activity (Mesenchymal stem cell [1]) was “inactive”.
With `O=C(NO)c1ccc2[nH]c(=O)c(CCCc3ccccc3)nc2c1` the Activity (Mesenchymal stem cell [2]) was “Active”, the Activity (Mesenchymal stem cell [3]) was “Dose-dependent effect” and the Activity (PC-12 [4]) was “Active”. For the same compound, the Activity [5] was over 95%, the Activity (Mesenchymal stem cell [6]) was “Active” and the Activity (PC-12 [7]) was “Active”. For the same compound, the Activity (PC-12 [8]) was “Active”, the Activity (Mesenchymal stem cell [9]) was “Dose-dependent effect” and the Activity (Mesenchymal stem cell [10]) was “inactive”. The Activity (Mesenchymal stem cell [11]) was “Dose-dependent effect”, the Activity (Mesenchymal stem cell [12]) was “Active” and the Activity (Mesenchymal stem cell [13]) was “Dose-dependent effect”. For the same compound, the Activity (Mesenchymal stem cell [14]) was “Dose-dependent effect”, the Activity [15] was “Non-toxic” and the Activity (Mesenchymal stem cell [16]) was “Active”. The Activity (Mesenchymal stem cell [1]) was “Active” and the Activity (Mesenchymal stem cell [17]) was “Active”.
With `COC(=O)c1ccc2nc(CCCc3ccccc3)c(=O)[nH]c2c1` the Activity (Mesenchymal stem cell [1]) was “inactive”.
